Assay results from ChEMBL document CHEMBL5620437, “Discovery of Conformationally Constrained ALK2 Inhibitors” (J Med Chem, 2024).
Activity calls are given as the source filed them. No cut-off for these calls is given here.

Key:
[1] = Apparent permeability across apical to basolateral side in human Caco-2 cells incubated for 2 hrs by LC/MS analysis; type: ADME, cell-based
Procedure, shortened: (§1)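 Caco-2 (C2BBE1) cells seeded 40,000/well on 1.0 μm PET inserts, grown 21–22 days; HBSS with 10 mM HEPES, 15 mM glucose, pH 7.4. Compound 5 μM in donor (0.1% DMSO), receiver with 1% BSA; 2 h at 37 °C shaking. Metoprolol, atenolol, Lucifer yellow, digoxin controls. LC/MS peak areas; two technical replicates; efflux ratio = Papp B-A / Papp A-B.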

Activin receptor type-1 [2] = molecular target: T1, Activin receptor type-1 (Homo sapiens, UniProt Q04771); assay: Inhibition of ALK2 in human HEK293 cells using NanoGlo as substrate incubated for 2 hrs by NanoBRET assay; type: cell-based
T1 sequence (Q04771 whole entry): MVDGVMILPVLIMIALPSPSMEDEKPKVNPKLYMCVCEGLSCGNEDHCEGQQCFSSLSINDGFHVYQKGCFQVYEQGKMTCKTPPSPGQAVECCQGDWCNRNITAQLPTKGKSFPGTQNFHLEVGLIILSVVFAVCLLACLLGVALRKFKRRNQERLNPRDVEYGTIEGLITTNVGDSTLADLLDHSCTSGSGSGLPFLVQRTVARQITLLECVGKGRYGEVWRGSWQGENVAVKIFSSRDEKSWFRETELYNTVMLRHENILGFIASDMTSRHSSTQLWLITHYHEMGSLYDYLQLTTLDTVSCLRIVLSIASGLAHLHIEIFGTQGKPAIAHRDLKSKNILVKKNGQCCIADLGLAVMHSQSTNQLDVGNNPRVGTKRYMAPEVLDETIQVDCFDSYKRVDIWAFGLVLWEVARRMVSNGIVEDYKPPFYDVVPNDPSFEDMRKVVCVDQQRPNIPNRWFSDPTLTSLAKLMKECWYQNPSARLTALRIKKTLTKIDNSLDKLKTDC

[3] = Metabolic stability in CD-1 mouse liver microsome at 1 uM in presence of NADPH-regeneration system incubated for 60 mins by LC/MS analysis; type: ADME; details: liver microsomes, read-out: Stability
Procedure, shortened: (§2)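 Compound 1 μM final (0.1% DMSO) in 0.1 M potassium phosphate pH 7.4 with male CD-1 mouse or pooled human liver microsomes at 0.5 mg/mL protein plus NADPH-regeneration mix. Sampled at 0 and 60 min at 37 °C, in duplicate. Parent remaining by LC/MS peak area.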

[4] = Apparent permeability across basolateral to apical side in human Caco-2 cells incubated for 2 hrs by LC/MS analysis; type: ADME, cell-based; procedure, shortened: as §1
[5] = Metabolic stability in human liver microsome at 1 uM in presence of NADPH-regeneration system incubated for 60 mins by LC/MS analysis; type: ADME; details: liver microsomes, read-out: Stability; procedure, shortened: as §2
Activin receptor type-1 [6] = molecular target: T1, Activin receptor type-1; assay: Inhibition of N-terminal GST-his6 tagged human recombinant ALK2 (145 to 509 residues) expressed in Sf9 insect cells in presence of ATP by radiometric kinase assay
[7] = Drug concentration in NOD-SCID mouse plasma at 25 mg/kg, po measured at 0.5 hrs by LC-MS/MS analysis; type: ADME, organism-based
Procedure, shortened: (§3)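 Male NOD-SCID mice given 25 mg/kg orally in 5% DMSO, 47.5% PEG, 47.5% deionized water with 10% Tween80. Plasma drug levels measured at 0.5, 1, 2, 6 and 24 h; demethylated metabolites also quantified.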

[8] = Drug concentration in NOD-SCID mouse plasma at 25 mg/kg, po measured at 1 hrs by LC-MS/MS analysis; type: ADME, organism-based; procedure, shortened: as §3
[9] = Drug concentration in NOD-SCID mouse plasma at 25 mg/kg, po measured at 2 hrs by LC-MS/MS analysis; type: ADME, organism-based; procedure, shortened: as §3
[10] = Drug concentration in NOD-SCID mouse plasma at 25 mg/kg, po measured at 6 hrs by LC-MS/MS analysis; type: ADME, organism-based; procedure, shortened: as §3
[11] = Drug concentration in NOD-SCID mouse plasma at 25 mg/kg, po measured at 24 hrs by LC-MS/MS analysis; type: ADME, organism-based; procedure, shortened: as §3
[12] = Drug concentration in NOD-SCID mouse brain at 10 mg/kg, po measured at 2 hrs by LC-MS/MS analysis; type: ADME, organism-based; details: read-out: Ct
Procedure, shortened: (§4)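 Male NOD-SCID mice dosed orally at 10 mg/kg. Plasma and brain concentrations of parent and demethylated metabolites measured at 2 and 4 h. Kp = Cbrain/Cplasma at 4 h.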

[13] = Drug concentration in NOD-SCID mouse plasma at 10 mg/kg, po measured at 4 hrs by LC-MS/MS analysis; type: ADME, organism-based; procedure, shortened: as §4
[14] = Drug concentration in NOD-SCID mouse plasma at 10 mg/kg, po measured at 2 hrs by LC-MS/MS analysis; type: ADME, organism-based; procedure, shortened: as §4
[15] = Drug concentration in NOD-SCID mouse brain at 10 mg/kg, po measured at 4 hrs by LC-MS/MS analysis; type: ADME, organism-based; details: read-out: Ct; procedure, shortened: as §4
[16] = Ratio of drug concentration in brain to plasma in NOD-SCID mouse brain at 10 mg/kg, po measured at 4 hrs by LC-MS/MS analysis; type: ADME, organism-based; details: read-out: BPR; procedure, shortened: as §4
[17] = Dissociation constant, pKa of compound; type: physicochemical
[18] = molecular target: Epithelial discoidin domain-containing receptor 1 (Homo sapiens) (UniProt Q08345); assay: Inhibition of human recombinant DDR1 (492 to end residues) using KKKSPGEYVNIEF as substrate incubated for 40 mins by scintillation based radiometric LeadHunter assay
[19] = molecular target: Receptor-interacting serine/threonine-protein kinase 2 (Homo sapiens) (UniProt O43353); assay: Inhibition of human recombinant RIPK2 (1 to 299 residues) incubated for 120 mins in presence of ATP by scintillation based radiometric LeadHunter assay
[20] = system: Epidermal growth factor receptor (Homo sapiens), P00533 [L858R]; assay: Inhibition of human EGFR L858R mutant (696 to end residues) using poly Glu as substrate incubated for 40 mins by scintillation based radiometric LeadHunter assay
[21] = molecular target: Protein-tyrosine kinase 6 (Homo sapiens) (UniProt Q13882); assay: Inhibition of full length human recombinant BRK using poly Glu as substrate incubated for 40 mins by scintillation based radiometric LeadHunter assay
[22] = molecular target: Tyrosine-protein kinase Lyn (Homo sapiens) (UniProt P07948); assay: Inhibition of full length human recombinant LYN (1 to 367 residues) using poly Glu as substrate incubated for 40 mins by scintillation based radiometric LeadHunter assay
[23] = molecular target: TRAF2 and NCK-interacting protein kinase (Homo sapiens) (UniProt Q9UKE5); assay: Inhibition of human recombinant TNIK (1 to 367 residues) using RLGRDKYKTLRQI as substrate incubated for 40 mins by scintillation based radiometric LeadHunter assay
[24] = system: Epidermal growth factor receptor (Homo sapiens), P00533 [L861Q]; assay: Inhibition of human EGFR L861Q mutant (696 to end residues) using poly Glu as substrate incubated for 40 mins by scintillation based radiometric LeadHunter assay
[25] = molecular target: TRAF2 and NCK-interacting protein kinase (Homo sapiens) (UniProt Q9UKE5); assay: Inhibition of human recombinant TNIK (1 to 367 residues) using RLGRDKYKTLRQI as substrate at 1 uM incubated for 40 mins by scintillation based radiometric LeadHunter assay relative to control
[26] = molecular target: Epithelial discoidin domain-containing receptor 1 (Homo sapiens) (UniProt Q08345); assay: Inhibition of human recombinant DDR1 (492 to end residues) using KKKSPGEYVNIEF as substrate at 1 uM incubated for 40 mins by scintillation based radiometric LeadHunter assay relative to control

Chain of Epithelial discoidin domain-containing receptor 1 (Homo sapiens) (Q08345 whole entry, the tested form may be a part): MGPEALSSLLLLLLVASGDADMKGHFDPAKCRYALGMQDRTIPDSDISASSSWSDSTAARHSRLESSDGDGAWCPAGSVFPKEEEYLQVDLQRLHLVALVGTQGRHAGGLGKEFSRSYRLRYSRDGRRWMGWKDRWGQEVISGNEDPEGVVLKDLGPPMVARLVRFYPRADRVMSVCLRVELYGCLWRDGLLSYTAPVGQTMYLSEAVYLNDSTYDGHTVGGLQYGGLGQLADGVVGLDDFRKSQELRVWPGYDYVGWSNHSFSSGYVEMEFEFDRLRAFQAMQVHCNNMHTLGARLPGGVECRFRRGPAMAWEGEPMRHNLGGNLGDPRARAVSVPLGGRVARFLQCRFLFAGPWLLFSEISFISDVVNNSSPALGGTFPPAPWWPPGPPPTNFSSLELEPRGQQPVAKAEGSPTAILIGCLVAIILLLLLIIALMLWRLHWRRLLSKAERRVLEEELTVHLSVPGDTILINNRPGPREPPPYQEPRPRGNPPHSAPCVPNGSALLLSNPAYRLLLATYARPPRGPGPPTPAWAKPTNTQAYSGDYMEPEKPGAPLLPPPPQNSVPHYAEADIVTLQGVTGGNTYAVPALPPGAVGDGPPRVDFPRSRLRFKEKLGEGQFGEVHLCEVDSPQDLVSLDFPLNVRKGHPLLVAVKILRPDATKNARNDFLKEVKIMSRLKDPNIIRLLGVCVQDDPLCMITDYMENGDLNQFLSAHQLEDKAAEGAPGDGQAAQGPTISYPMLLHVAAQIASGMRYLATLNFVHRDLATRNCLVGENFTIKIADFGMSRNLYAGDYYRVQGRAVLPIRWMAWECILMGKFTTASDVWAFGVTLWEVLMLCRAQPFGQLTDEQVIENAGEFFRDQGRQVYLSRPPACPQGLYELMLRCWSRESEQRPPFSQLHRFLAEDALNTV
Chain of TRAF2 and NCK-interacting protein kinase (Homo sapiens) (Q9UKE5 whole entry, looked up, the tested form may be a part): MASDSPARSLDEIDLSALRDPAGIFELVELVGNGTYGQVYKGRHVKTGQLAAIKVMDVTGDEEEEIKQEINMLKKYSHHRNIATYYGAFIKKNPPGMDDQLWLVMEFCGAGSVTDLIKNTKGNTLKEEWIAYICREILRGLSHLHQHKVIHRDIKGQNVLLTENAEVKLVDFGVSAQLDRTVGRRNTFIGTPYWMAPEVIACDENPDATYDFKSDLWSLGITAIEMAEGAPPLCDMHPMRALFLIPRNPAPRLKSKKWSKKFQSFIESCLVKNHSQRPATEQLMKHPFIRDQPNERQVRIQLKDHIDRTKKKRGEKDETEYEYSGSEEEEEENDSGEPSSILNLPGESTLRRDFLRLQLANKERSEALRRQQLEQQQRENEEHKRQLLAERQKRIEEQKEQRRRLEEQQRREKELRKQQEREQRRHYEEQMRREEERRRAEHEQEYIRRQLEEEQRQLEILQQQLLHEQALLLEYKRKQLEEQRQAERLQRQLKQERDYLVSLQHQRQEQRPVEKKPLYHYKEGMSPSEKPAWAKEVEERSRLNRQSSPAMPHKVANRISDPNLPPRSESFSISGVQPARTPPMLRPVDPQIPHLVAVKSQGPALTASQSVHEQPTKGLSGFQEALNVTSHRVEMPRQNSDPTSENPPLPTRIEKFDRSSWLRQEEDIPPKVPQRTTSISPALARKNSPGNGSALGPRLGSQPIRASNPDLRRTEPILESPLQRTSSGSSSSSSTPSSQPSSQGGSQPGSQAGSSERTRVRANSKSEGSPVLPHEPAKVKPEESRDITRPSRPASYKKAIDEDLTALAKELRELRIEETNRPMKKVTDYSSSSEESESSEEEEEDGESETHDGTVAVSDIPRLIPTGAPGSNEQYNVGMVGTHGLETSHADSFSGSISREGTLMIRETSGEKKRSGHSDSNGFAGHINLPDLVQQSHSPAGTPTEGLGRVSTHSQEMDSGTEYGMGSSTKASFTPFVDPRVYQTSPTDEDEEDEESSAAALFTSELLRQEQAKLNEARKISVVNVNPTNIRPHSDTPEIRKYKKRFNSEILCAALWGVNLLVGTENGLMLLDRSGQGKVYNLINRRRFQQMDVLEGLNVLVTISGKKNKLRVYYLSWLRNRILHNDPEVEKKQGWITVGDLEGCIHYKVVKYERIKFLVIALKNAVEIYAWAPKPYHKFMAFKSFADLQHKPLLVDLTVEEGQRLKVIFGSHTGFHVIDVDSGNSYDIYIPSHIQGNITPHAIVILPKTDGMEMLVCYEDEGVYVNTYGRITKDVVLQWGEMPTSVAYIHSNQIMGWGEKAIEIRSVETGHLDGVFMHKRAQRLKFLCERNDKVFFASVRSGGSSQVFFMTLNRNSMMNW
Chain of Epidermal growth factor receptor (Homo sapiens), P00533 [L861Q] (P00533 whole entry L861Q, the tested form may be a part): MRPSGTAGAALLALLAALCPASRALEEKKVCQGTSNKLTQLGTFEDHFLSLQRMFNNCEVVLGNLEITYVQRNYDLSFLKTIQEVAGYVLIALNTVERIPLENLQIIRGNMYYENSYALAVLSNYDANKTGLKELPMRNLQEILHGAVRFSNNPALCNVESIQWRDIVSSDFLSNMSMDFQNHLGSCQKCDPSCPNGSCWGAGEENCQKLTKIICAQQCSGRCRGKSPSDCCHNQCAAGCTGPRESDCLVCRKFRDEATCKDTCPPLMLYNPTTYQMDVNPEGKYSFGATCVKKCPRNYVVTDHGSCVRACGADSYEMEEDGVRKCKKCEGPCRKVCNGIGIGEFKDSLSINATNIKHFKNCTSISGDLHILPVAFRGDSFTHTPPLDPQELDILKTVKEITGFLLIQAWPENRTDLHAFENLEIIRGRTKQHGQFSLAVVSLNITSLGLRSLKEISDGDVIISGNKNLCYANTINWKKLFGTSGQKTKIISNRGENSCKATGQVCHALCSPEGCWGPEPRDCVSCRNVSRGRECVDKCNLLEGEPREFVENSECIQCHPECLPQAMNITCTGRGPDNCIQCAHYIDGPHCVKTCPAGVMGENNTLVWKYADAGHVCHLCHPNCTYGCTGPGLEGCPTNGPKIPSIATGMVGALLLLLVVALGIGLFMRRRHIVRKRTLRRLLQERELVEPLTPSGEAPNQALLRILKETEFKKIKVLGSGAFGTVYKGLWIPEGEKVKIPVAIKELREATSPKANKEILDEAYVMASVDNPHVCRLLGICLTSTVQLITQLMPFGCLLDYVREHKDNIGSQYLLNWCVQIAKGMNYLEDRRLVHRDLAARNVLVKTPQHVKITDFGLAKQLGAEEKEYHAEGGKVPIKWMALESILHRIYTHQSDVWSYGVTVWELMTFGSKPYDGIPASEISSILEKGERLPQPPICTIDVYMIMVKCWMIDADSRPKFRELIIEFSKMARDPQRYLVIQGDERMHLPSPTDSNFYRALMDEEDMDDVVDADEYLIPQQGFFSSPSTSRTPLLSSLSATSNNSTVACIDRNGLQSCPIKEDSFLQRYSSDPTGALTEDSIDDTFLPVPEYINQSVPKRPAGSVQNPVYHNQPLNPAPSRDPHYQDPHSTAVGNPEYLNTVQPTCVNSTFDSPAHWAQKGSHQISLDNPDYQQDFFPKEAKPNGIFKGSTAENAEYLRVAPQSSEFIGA
Chain of Protein-tyrosine kinase 6 (Homo sapiens) (Q13882 whole entry, looked up, the tested form may be a part): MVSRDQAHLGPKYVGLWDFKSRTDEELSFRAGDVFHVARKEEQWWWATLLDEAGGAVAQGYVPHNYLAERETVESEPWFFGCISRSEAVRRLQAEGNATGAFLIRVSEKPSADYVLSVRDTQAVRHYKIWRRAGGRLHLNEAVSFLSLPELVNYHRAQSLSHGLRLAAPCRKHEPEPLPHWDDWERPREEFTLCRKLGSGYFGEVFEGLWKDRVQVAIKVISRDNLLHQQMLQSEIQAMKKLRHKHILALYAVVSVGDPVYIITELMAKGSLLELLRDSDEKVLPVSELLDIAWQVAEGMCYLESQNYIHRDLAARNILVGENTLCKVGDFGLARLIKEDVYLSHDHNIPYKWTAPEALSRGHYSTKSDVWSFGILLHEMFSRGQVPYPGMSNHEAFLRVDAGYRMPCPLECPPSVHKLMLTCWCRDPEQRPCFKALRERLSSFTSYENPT
Chain of Receptor-interacting serine/threonine-protein kinase 2 (Homo sapiens) (O43353 whole entry, the tested form may be a part): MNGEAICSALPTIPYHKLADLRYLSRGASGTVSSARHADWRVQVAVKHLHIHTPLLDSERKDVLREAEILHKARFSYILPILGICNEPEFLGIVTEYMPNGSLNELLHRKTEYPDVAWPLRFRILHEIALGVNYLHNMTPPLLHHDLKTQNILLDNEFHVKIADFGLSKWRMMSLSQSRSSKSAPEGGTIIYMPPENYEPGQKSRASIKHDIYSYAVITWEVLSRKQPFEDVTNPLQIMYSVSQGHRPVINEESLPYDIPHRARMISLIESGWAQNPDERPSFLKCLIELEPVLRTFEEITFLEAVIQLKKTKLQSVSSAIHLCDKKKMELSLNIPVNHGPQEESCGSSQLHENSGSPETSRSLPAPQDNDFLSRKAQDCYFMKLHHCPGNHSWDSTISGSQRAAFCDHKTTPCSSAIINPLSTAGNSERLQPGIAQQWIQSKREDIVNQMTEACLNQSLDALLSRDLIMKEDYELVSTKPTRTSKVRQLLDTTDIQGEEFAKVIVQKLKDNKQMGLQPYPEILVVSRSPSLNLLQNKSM
Chain of Tyrosine-protein kinase Lyn (Homo sapiens) (P07948 2-512 limits assumed): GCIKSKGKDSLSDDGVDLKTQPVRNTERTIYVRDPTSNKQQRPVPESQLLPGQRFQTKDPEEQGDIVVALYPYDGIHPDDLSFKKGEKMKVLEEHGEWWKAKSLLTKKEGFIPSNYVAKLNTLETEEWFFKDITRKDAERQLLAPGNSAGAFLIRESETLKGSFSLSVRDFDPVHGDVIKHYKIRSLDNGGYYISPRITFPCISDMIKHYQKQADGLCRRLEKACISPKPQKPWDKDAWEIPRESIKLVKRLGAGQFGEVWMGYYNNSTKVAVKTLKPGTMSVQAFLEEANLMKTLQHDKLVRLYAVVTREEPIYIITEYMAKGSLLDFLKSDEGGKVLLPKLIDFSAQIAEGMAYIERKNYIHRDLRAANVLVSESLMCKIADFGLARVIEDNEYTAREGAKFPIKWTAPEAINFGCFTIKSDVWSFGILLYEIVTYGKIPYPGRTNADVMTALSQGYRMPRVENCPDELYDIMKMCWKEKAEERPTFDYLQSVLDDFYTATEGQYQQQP

Row | SMILES | Papp A→B at 2 h [1] | IC50 (Activin receptor type-1 [2]) | remaining at 1 h, 1 µM [3] | Papp B→A at 2 h [4] | remaining at 1 h, 1 µM [5] | IC50 (Activin receptor type-1 [6]) | concentration at 0.5 h [7] | concentration at 1 h [8] | concentration at 2 h [9] | concentration at 6 h [10] | concentration at 24 h [11] | concentration at 2 h [12] | concentration at 4 h [13] | concentration at 2 h [14] | concentration at 4 h [15] | Kp at 4 h [16] | pKa [17] | further results
1 | COc1cc(-c2cncc3c2oc2cc(N4CCN(C)CC4)ccc23)cc(OC)c1OC | 4 ×10⁻⁶ cm/s | > 10000 nM | 9.5% | 2.5 ×10⁻⁶ cm/s | 37.4% | 609 nM | – | – | – | – | – | – | – | – | – | – | – | –
2 | COc1cc(-c2cncc3c2CCOc2cc(N4CCNCC4)ccc2-3)cc(OC)c1OC | 5.3 ×10⁻⁶ cm/s | 6 nM | 70.9% | 11.6 ×10⁻⁶ cm/s | 66.5% | 2 nM | 729 nM | 1070 nM | 1120 nM | 1890 nM | 63 nM | – | – | – | – | – | – | –
3 | COc1cc(-c2cncc3c2COCc2cc(N4CCN(C)CC4)ccc2-3)cc(OC)c1OC | 16.5 ×10⁻⁶ cm/s | 7 nM | 4.3% | 13.6 ×10⁻⁶ cm/s | 29.7% | 3 nM | – | – | – | – | – | – | – | – | – | – | – | –
4 | COc1cc(-c2cncc3c2COCc2cc(N4CCNCC4)ccc2-3)cc(OC)c1OC | 4.2 ×10⁻⁶ cm/s | 5 nM | 75.7% | 9.4 ×10⁻⁶ cm/s | 62.3% | 2 nM | – | – | – | – | – | – | – | – | – | – | – | –
5 | COc1cc(-c2cncc3c2CCOc2cc(N4CCN(C)CC4)ccc2-3)cc(OC)c1OC | 13.9 ×10⁻⁶ cm/s | 15 nM | 10.3% | 11.5 ×10⁻⁶ cm/s | 21.2% | 2 nM | 3650 nM | 5050 nM | 3530 nM | 2230 nM | – | 2410 nM | 393 nM | 980 nM | 1470 nM | 3.7 | 8.54 | –
6 | COc1cc(-c2cncc3c2CN(C)Cc2cc(N4CCN(C)CC4)ccc2-3)cc(OC)c1OC | 1.5 ×10⁻⁶ cm/s | 18 nM | 65% | 2.5 ×10⁻⁶ cm/s | 58.3% | 7 nM | 134 nM | 254 nM | 277 nM | 300 nM | 17 nM | 4130 nM | 43 nM | 75 nM | 3250 nM | 75.6 | 8.12 | –
7 | COc1cc(-c2cncc3c2CN(C)Cc2cc(N4CCNCC4)ccc2-3)cc(OC)c1OC | 0.8 ×10⁻⁶ cm/s | 11 nM | 98.6% | 4.2 ×10⁻⁶ cm/s | 73.2% | 3 nM | 323 nM | 466 nM | 523 nM | 1260 nM | 336 nM | – | – | – | – | – | – | inhibition [18]: Active; inhibition [19]: Active; inhibition [20]: Active; inhibition [21]: Active; inhibition [22]: Active; inhibition [23]: Active; inhibition [24]: Active
8 | COc1cc(-c2cncc3c2COc2cc(N4CCN(C)CC4)ccc2-3)cc(OC)c1OC | 8.3 ×10⁻⁶ cm/s | 45 nM | 0.9% | 9 ×10⁻⁶ cm/s | 34.8% | 13 nM | – | – | – | – | – | – | – | – | – | – | – | –
9 | COc1cc(-c2cncc(-c3ccc(N4CCNCC4)cc3)c2C)cc(OC)c1OC | – | – | – | – | – | – | 3020 nM | 4280 nM | 7490 nM | 13400 nM | 1540 nM | 2320 nM | 2680 nM | 5250 nM | 888 nM | 0.3 | 8.6 | inhibition [25]: 100%; inhibition [26]: 100%
